Laboratory results from ChEMBL document CHEMBL4513216, “Probing the Open Global Health Chemical Diversity Library for Multistage-Active Starting Points for Next-Generation Antimalarials” (ACS Infect Dis, 2020).

Test: Toxicity liver stage against HepG2, at 10uM
Assay type: cell-based
Design: test concentration 10 uM, cell line HepG2-A16-CD81EGFP
Details: human, HepG2-A16-CD81EGFP cells; read-out: INHIBITION
Procedure, shortened: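 Uninfected HepG2-A16-CD81EGFP cells, 3 × 10^3 per well, 1536-well, plated on prespotted compound at 10 μM final, parasite-free screening media added to match infected plates; puromycin 10 μM positive, DMSO 0.5% negative; run in parallel with 48 h PbLuc assay at 37 °C, 5% CO2; viability by CellTiter-Glo luminescence, normalized to controls.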

Structure (SMILES) | cytotoxicity at 10 µM [%]
Cc1nn(C(C)C)c(C)c1NC(=O)Nc1cccnc1N1CCCC1 | -5.79
Cc1occc(=O)c1OCc1noc(C(=O)NCC(C)C)n1 | 6.43
COc1ccc(NC(=O)Cn2c(=O)nc(N)c3cc(C)sc32)cc1 | 2.31
Cc1ccc(C(=O)Nc2nnc(CC(C)C)s2)c(-n2cnnn2)c1C | -147
COc1cccc(CNC(=O)CC2CSc3nc(C)c(C)c(=O)n32)c1 (stereo unspecified) | -4.31
COCC(=O)Nc1cnc(N2CCOCC2)nc1 | -10.7
COc1ccccc1C(=O)N1CCC(Oc2ccc(C#N)cn2)CC1 | 5.54
COc1cc(C2CC(=O)Nc3c2c(=O)[nH]n3C2CCCC2)ccc1O (stereo unspecified) | -1.37
Cc1nn(Cn2ccc(C(=O)N3CCCCCC3)n2)c(C)c1Cl | 0.781
CCC(=O)N1CCN(c2nc(C)nc3c(C)nn(C)c23)CC1 | 12.4
CC(=O)Nc1ncc(S(=O)(=O)Nc2cccc(C)c2)s1 | 7.63
Cc1nn(C)cc1-c1cc(C(F)F)nc(NC2CCCCC2)n1 | 1.84
N#Cc1cn[nH]c1NCc1cc(Br)ccc1O | -7.29
O=C1CC(c2cccnc2)c2c(sc3c2CCCC3)N1 (stereo unspecified) | 8.75
Cc1cnc(C(=O)N2CCN(c3ncc4c(n3)CCOC4)CC2)cn1 | 4.91
O=C(c1cnc(O)c(Cl)c1)N1CCCC(c2nccs2)C1 (stereo unspecified) | 3.63
Nc1nc(N)c2c(n1)OC1(CCN(C(=O)CC3CCCCN3)CC1)C2 (stereo unspecified) | -0.24
O=S1(=O)NC2(CCCN(Cc3ccc(Cl)cc3)C2)COc2ccccc21 (stereo unspecified) | 15.2
O=C1Nc2ccccc2CC12CCCN2Cc1ccccn1 (stereo unspecified) | -17.1
CCN(CC)C1CCN(C(=O)NCc2cccc(-n3cccn3)c2)C1 (stereo unspecified) | 5.79
CC(Cc1ccc(Cl)cc1)N(C)C(=O)NCCS(C)(=O)=O (stereo unspecified) | 0.606
COCCS(=O)(=O)Cc1nnnn1-c1ccccc1 | -9.4
COCCCSc1ccc(NCc2cscn2)cc1 | 6.43

Structure (SMILES) | cytotoxicity at 10 µM [%]
Cc1ccc(C)c(Oc2ccc(CNC(=O)C3CCS(=O)(=O)C3)cn2)c1 (stereo unspecified) | -3.98
Cc1cc(NC(C)C(=O)N2CCN(c3ncccn3)CC2)ccc1F (stereo unspecified) | 7.77
Cc1ccc(OCC(=O)Nc2ncccc2OC(F)F)cc1 | 6.42
O=C(Nc1cccc(C(F)(F)F)c1)C1CC(=O)N(Cc2ccccn2)C1 (stereo unspecified) | -0.505
CC(C)CCC(=O)N1CCCC1c1nnc2n1CCCCC2 (stereo unspecified) | -8.88
CN(Cc1ccsc1)C(=O)Nc1cccc(N2CCOC2=O)c1 | -12.9
COCC(C)NC(=O)NCCc1cccc(OC)c1O (stereo unspecified) | 7.87
FC(F)c1nnc2ccc(N3CCC4(CCCCC4)C3)nn12 | 1.47
Cc1cc(-n2cncn2)ccc1C(=O)N(C)CC(F)(F)C(F)(F)F | -10.3
CCN(Cc1cnn(C)c1)S(=O)(=O)N1CCCC1c1ccco1 (stereo unspecified) | -3.55
COC(=O)c1cc(C(=O)N2CCc3ccc(F)cc3C2C)ccn1 (stereo unspecified) | 10.5
CCCNC(=O)CCc1ccnc2ccccc12 | 5.25
Cc1nc(C)n(CC2CCCN2c2ncnc3c2CCC3)n1 (stereo unspecified) | 8.03
Cc1nnc(CN(C)CC2CCCCC2)o1 | 15.6
CCNC(=O)NC1CN(Cc2ccncc2Cl)C[C@@H]1OC (stereo partly specified) | 1.85
Cc1noc(C)c1CN(C)C(=O)C1(N)CCCCC1 | 6.67
CC(C)OCCN1CCC(Nc2ccc(C#N)cc2F)CC1 | -4.94
Cn1cc(C(=O)NC2CCCC2)c(-c2cccnc2)n1 | 10.3
O=C1C(N2CCN(c3ccccc3Cl)CC2)CCN1C1CCOCC1 (stereo unspecified) | -0.455
O=C(Cn1cc(I)cn1)NCC1CCC1 | 14.5
CN(C)C(=O)Cn1ccc2cc(NC(=O)N3CCSCC3)ccc21 | 5.25
Cn1cc(C2NC3(CCCC3)C(=O)N2CC2CC2)c(=O)n(C)c1=O (stereo unspecified) | 6.93
Cc1cnc(CN2CCC(N(C)Cc3nnc(C4CC4)n3C)C2)cn1 (stereo unspecified) | -2.31

Structure (SMILES) | cytotoxicity at 10 µM [%]
c1c(CN2CCOCC2)nc2n1CCN(C1CCOCC1)C2 | 0.997
CC(C)c1nccc([C@@H]2C[C@@H]3CCN(Cc4ccoc4)C[C@H]3O2)n1 | -7.47
Cn1cc(-c2nnn3c2COC(CNCc2cccnc2)C3)cn1 (stereo unspecified) | 0.824
CS(=O)(=O)NCc1cn2c(n1)CN(C(=O)c1ccc[nH]1)CC2 | 5.69
CC(=O)Nc1ccc2nc(-c3nccn3C[C@@H]3CCCO3)ccc2c1 | -8.18
O=C1CCC(C(=O)N2CCC(Cn3cc(C4CCCC4)nn3)CC2)=NN1 | 5.14
Cc1nccc(N2CCC(=O)N(CC3CC3)C(C(C)C)C2)n1 (stereo unspecified) | -0.232
NC(=O)c1cc2c(nc1Oc1ccccc1CN1CCCCC1)CCC2 | 3.71
CC(C)c1ncc(CN2C[C@@H](CN3CCCCC3)[C@@H](CO)C2)cn1 | -10.2
O=C(NCCO)c1coc(CN2CCN(c3ccccc3F)CC2)n1 | -11.2
CCCc1ccc2oc(C(=O)N3CCCN(C)CC3)c(C)c2c1 | -8.3
O=C(CCc1ccccc1)C1CCCN(Cc2cncn2C2CC2)C1 (stereo unspecified) | -7.12
c1cc(-c2cnccn2)cc(-c2ccn(CCCN3CCCCC3)n2)c1 | -2.15
CN(C)c1nc(NCCc2cnccn2)ncc1F | 5.56
Cc1cc(C)n2nc(C(=O)N3CCCC4(CNC(=O)O4)C3)cc2n1 (stereo unspecified) | 9.48
Cc1ccccc1N1CCCN(C(=O)CCc2ccncc2)CC1 | -9.88
Cc1nc(N(C)C)ncc1C(=O)NCCCn1nccc1C1CC1 | 9.53
Fc1ccccc1CN1CCCN(c2ncnc3[nH]ccc23)CC1 | -5.86
O=C(NC1CCNCC1)C1(N2CCCCC2)Cc2ccccc2C1 | -5.47
Cc1ccc(C)c(NC(=O)N2CCC3(CC2)NC(=O)CC3C(=O)O)c1 (stereo unspecified) | 4.9
Cc1ccccc1OCCC(=O)N1CCc2nc(C)n(C)c(=O)c2CC1 | -0.852
COCCCC1(CO)CCCN(Cc2cccc(C#N)c2)C1 (stereo unspecified) | 4.16
COc1ccc(C(C(=O)O)N(C)Cc2c(C)nn(C)c2C)c(C)c1 (stereo unspecified) | 7.47

Structure (SMILES) | cytotoxicity at 10 µM [%]
Cc1n[nH]c(C)c1CC(=O)N1CC[C@@](C)(O)[C@@H](Cc2ccccc2)C1 | 5.94
CCOCC(=O)N1CCC(C2CCN(Cc3ccc(Cl)cc3)C2)CC1 (stereo unspecified) | -9.15
Cc1nnc(CN2CCCC(CCc3ccccc3C(F)(F)F)C2)o1 (stereo unspecified) | 3.67
CCCc1nnc(N2CCCC(c3nnc(Cn4ccnc4)n3C)C2)s1 (stereo unspecified) | -0.391
CCc1ccc(C2CC(=O)Nc3n[nH]cc32)o1 (stereo unspecified) | 0.0773
Cc1cc(CNCc2c(C)n(CC(C)C)c3ccccc23)[nH]n1 | -1.63
CC(C)N1CCCC(C(=O)N2CCc3c(nc(CC4CC4)[nH]c3=O)C2)C1 (stereo unspecified) | -7.41
CCS(=O)(=O)N1CCC(c2nnc(CN3CCCCC3)n2C)CC1 | -6.03
CC(=O)NCC(=O)N1CCC(C2CCN(Cc3ccc(Cl)cc3)C2)CC1 (stereo unspecified) | -9.12
CCc1cc(O)nc(C2CCCN2C(=O)c2cc(C)no2)n1 (stereo unspecified) | 2.69
NC(=O)CC1CCN(C(=O)c2cccn2Cc2cccs2)CC1 | -7.19
CN(Cc1ccccc1)CC(O)Cn1cnc2c(Cl)cc(Cl)cc2c1=O (stereo unspecified) | -2.34
NC(=O)c1cc(C2CCCN(CCOc3ccc(F)cc3)C2)n[nH]1 (stereo unspecified) | -7.92
CCc1nc(CC(=O)N2CCn3c(C)nnc3C2)cs1 | -9.57
Cc1cc(C)c(CNC(=O)NCC2CCCOC2)c(=O)[nH]1 (stereo unspecified) | -8.19
CCCc1noc(CN2CCCCC2Cn2cncn2)n1 (stereo unspecified) | 4.84
Cc1nn(C)c(N2CCOCC2)c1CNCc1cscn1 | -8.07
COCc1ccc(C(=O)N2CCCN(Cc3cscn3)CC2)cc1 | -3.07
CC(=O)N(Cc1noc(C)n1)C1CCN(Cc2ccc(C#N)cc2)C1 (stereo unspecified) | -3.66
CNc1cc2c(nn1)CCN(C(=O)c1ccc3c(c1)CCC3)C2 | 3.15
CCc1csc(C2CCCN(C(=O)c3c[nH]c(C)n3)C2)n1 (stereo unspecified) | -9.03
Cn1cc(CCC(=O)N2CCN(Cc3ccncc3)CC2)cn1 | -6.64
CCc1nc(C2CCCN(C(=O)c3cccc4cn[nH]c34)C2)no1 (stereo unspecified) | -3.73

Structure (SMILES) | cytotoxicity at 10 µM [%]
O=C(COc1ccc2c(c1)CCC2)NS(=O)(=O)c1cncc(Br)c1 | -5.82
CCOc1ccccc1OC1CCN(C(=O)c2nc(=O)[nH][nH]2)CC1 | -9.75
CCn1ccnc1CN1CCN(CCOc2ccccc2OC)CC1 | -8.83
COC(=O)c1ccc(N2CCN(C(=O)c3ccncc3)C(C)C2)cc1 (stereo unspecified) | -6.38
CN(CCCc1ccccc1)Cc1nc2c(cnn2C)c(=O)[nH]1 | -9.56
Cc1nn(C)c(N(C)C)c1CNC(C)c1cccc(OC(C)C)c1 (stereo unspecified) | -7.76
CN1CCC/C1=N\S(=O)(=O)c1ccc(NC(=O)CCc2cccs2)cc1 | -8.55
O=C(NCCc1ccn(-c2ccccc2)n1)N1CCC1 | -0.361
O=C(NC1CC1)[C@@H]1CCO[C@@H]2CCN(CCc3ccccc3)C[C@@H]21 | 3.6
c1ccc([C@@H]2CN(Cc3ccncc3)C[C@H]2c2cc[nH]n2)cc1 | -0.189
Cc1nnc([C@]23COC[C@H]2CN(Cc2cccs2)C3)o1 | -3.34
N#Cc1ccc(C(=O)N2CC[C@H]3[C@H]2CCN3CC2CC2)cc1 | -9.87
Cc1cccc(CN2CCc3nnc(CO)n3CC2)n1 | 6.41
COCC(=O)N1CCC2(CCN(Cc3cccnc3)C2)CC1 | -2.42
O=C(NC1CC2(CCN(CCO)CC2)c2ccccc21)c1ccsc1 (stereo unspecified) | -14.2
CC1c2ncc(CN3CCN(C)CC3)n2CCN1Cc1ccsc1 (stereo unspecified) | 6.58
CCN1CCOCC2(CCCN(C(=O)c3ccncc3F)C2)C1 (stereo unspecified) | -3.16
Cc1ccc(N2CCN(CC3CC3)C3(CCN(C(C)C)CC3)C2=O)cn1 | 16
O=C(O)c1cnc2c(Br)cccc2c1O | 15.5
